Source: ChEMBL document CHEMBL1138278, “Aromatic amide derivatives of 5,6-dimethoxy-2,3-dihydro-1H-inden(-1-yl)acetic acid as anti-inflammatory agents free of ulcerogenic liability” (Bioorg Med Chem Lett, 2007)

How the values were obtained:
Mus musculus [1] = test: Analgesic activity in Swiss Albino mouse assessed as number of acetic acid-induced writhing at 100 mg/kg, po after 1 hr relative to control; type: functional
Method in brief: (§1)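 Mice dosed orally; one hour later injected i.p. with 1% v/v acetic acid at 0.1 ml/10 g. Writhings counted over 15 min, starting five minutes after injection. Means ± SEM, n = 6; p < 0.05 versus control group.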

Rattus norvegicus [2] = test: Antiinflammatory activity in Wistar rat assessed as inhibition of carrageenan-induced paw edema at 100 mg/kg, after 2 hrs; type: functional
Method in brief: (§2)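 Male Wistar rats (170 ± 20 g) dosed orally: test agents at 100 mg/kg, reference at 10 mg/kg. One hour later, 0.1 ml of 1% carrageenan injected subplantar into the right hind paw.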

Mus musculus [3] = test: Analgesic activity in Swiss Albino mouse assessed as inhibition of acetic acid-induced writhing responses at 100 mg/kg, po after 1 hr; type: functional; method in brief: as §1
Rattus norvegicus [4] = test: Antiinflammatory activity in Wistar rat assessed as inhibition of carrageenan-induced paw edema at 100 mg/kg, after 3 hrs; type: functional; method in brief: as §2
Rattus norvegicus [5] = test: Antiinflammatory activity in Wistar rat assessed as inhibition of carrageenan-induced paw edema at 100 mg/kg, after 6 hrs; type: functional; method in brief: as §2
Rattus norvegicus [6] = test: Antiinflammatory activity in Wistar rat assessed as inhibition of carrageenan-induced paw edema at 100 mg/kg, after 1 hr; type: functional; method in brief: as §2
Rattus norvegicus [7] = test: Antiinflammatory activity in Wistar rat assessed as inhibition of carrageenan-induced paw edema at 100 mg/kg, after 24 hrs; type: functional; method in brief: as §2
Rattus norvegicus [8] = test: Antiinflammatory activity in Wistar rat assessed as inhibition of carrageenan-induced paw edema at 100 mg/kg, after 4 hrs; type: functional; method in brief: as §2
Rattus norvegicus [9] = test: Antipyretic activity against LPS-induced pyresis in Wistar rat assessed as change in rectal temperature at 100 mg/kg, po after 3 hrs; type: functional
Method in brief: (§3)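 Male Wistar rats (170 ± 20 g) dosed orally: test agents at 100 mg/kg, indomethacin and aspirin at 10 mg/kg and 100 mg/kg. Half an hour later, LPS in apyrogenic saline given at 100 µg/kg i.p. Rectal temperature taken by telethermometer probe immediately before LPS and hourly from 1 to 7 h after. Change in temperature reported; means ± SEM, n = 6.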

Rattus norvegicus [10] = test: Antipyretic activity against LPS-induced pyresis in Wistar rat assessed as change in rectal temperature at 100 mg/kg, po after 4 hrs; type: functional; method in brief: as §3
Rattus norvegicus [11] = test: Antipyretic activity against LPS-induced pyresis in Wistar rat assessed as change in rectal temperature at 100 mg/kg, po after 2 hrs; type: functional; method in brief: as §3
Rattus norvegicus [12] = test: Antipyretic activity against LPS-induced pyresis in Wistar rat assessed as change in rectal temperature at 100 mg/kg, po after 1 hr; type: functional; method in brief: as §3
Rattus norvegicus [13] = test: Antipyretic activity against LPS-induced pyresis in Wistar rat assessed as change in rectal temperature at 100 mg/kg, po after 5 hrs; type: functional; method in brief: as §3
Rattus norvegicus [14] = test: Antipyretic activity against LPS-induced pyresis in Wistar rat assessed as change in rectal temperature at 100 mg/kg, po after 7 hrs; type: functional; method in brief: as §3
Rattus norvegicus [15] = test: Antipyretic activity against LPS-induced pyresis in Wistar rat assessed as change in rectal temperature at 100 mg/kg, po after 6 hrs; type: functional; method in brief: as §3
Rattus norvegicus [16] = test: Toxicity in 24 hrs fasted Wistar rat assessed as ulcer index at 100 mg/kg, po after 6 hrs; type: organism-based; parameters: dose 100 mg/kg, route oral; conditions: in vivo
Method in brief: (§4)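 Male Wistar rats (175 ± 25 g) fasted 24 h and dosed orally. Acute arm: test agents at 100 mg/kg, indomethacin at 30 mg/kg; rats killed after 6 h, stomachs opened along the greater curvature and scored for ulcers. Chronic arm: 14-day dosing, stomachs examined post mortem at the end of the arthritis study. Ulcer index means ± SEM, n = 4.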

Rattus norvegicus [17] = test: Antiarthritic activity against adjuvant-induced arthritis in Wistar rat assessed as inhibition of paw edema at 100 mg/kg, po on day 13; type: functional; conditions: 312 h
Method in brief: (§5)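 Male Wistar rats (160 ± 10 g) dosed orally once daily for 14 days, from the day before injecting 0.1 ml Freund's complete adjuvant into the subplantar surface of the right hind paw. Paw swelling, including the uninjected left paw, and body weight recorded. Means ± SEM, n = 6; p < 0.05 versus control.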

Rattus norvegicus [18] = test: Antiarthritic activity against adjuvant-induced arthritis in Wistar rat assessed as inhibition of paw edema at 100 mg/kg, po on day 8; type: functional; conditions: 192 h; method in brief: as §5
Rattus norvegicus [19] = test: Antiarthritic activity against adjuvant-induced arthritis in Wistar rat assessed as inhibition of paw edema at 100 mg/kg, po on day 3; type: functional; conditions: 72 h; method in brief: as §5
Rattus norvegicus [20] = test: Antiarthritic activity against adjuvant-induced arthritis in Wistar rat assessed as weight change at 100 mg/kg, po; type: functional; method in brief: as §5
Rattus norvegicus [21] = test: Toxicity in 24 hrs fasted Wistar rat assessed as ulcer index at 100 mg/kg, po after 14 days; type: organism-based; parameters: dose 100 mg/kg, route oral; conditions: in vivo, 336 h; method in brief: as §4

Compound	Activity (Mus musculus [1])	inhibition in vivo at 100 mg/kg (Rattus norvegicus [2]) [%]	inhibition in vivo at 100 mg/kg (Mus musculus [3]) [%]	inhibition in vivo at 100 mg/kg (Rattus norvegicus [4]) [%]	inhibition in vivo at 100 mg/kg (Rattus norvegicus [5]) [%]	inhibition in vivo at 100 mg/kg (Rattus norvegicus [6]) [%]	inhibition in vivo at 100 mg/kg (Rattus norvegicus [7]) [%]	inhibition in vivo at 100 mg/kg (Rattus norvegicus [8]) [%]	also measured
COc1cc2c(cc1OC)C(CC(=O)Nc1ccccn1)CC2 (stereo not given)	18	32	48	30.4	29.6	25	33.3	29.7	–
COc1cc2c(cc1OC)C(CC(=O)Nc1cccnc1)CC2 (stereo not given)	10.17	30	70.7	33.3	35.2	25	36.7	34.4	–
COc1cc2c(cc1OC)C(CC(=O)Nc1ccccc1)CC2 (stereo not given)	19.83	32	42.8	36.2	38.9	31.2	30	37.5	–
COc1ccc(NC(=O)CC2CCc3cc(OC)c(OC)cc32)cc1 (stereo not given)	14.33	18	58.7	26.1	29.6	34.4	40	27.3	Activity (Rattus norvegicus [9]): -0.66 °C; Activity (Rattus norvegicus [10]): -0.15 °C; Activity (Rattus norvegicus [11]): -1.84 °C; Activity (Rattus norvegicus [12]): -0.12 °C; Activity (Rattus norvegicus [13]): 0.14 °C; Activity (Rattus norvegicus [14]): 0.43 °C; Activity (Rattus norvegicus [15]): 0.26 °C
COc1cc2c(cc1OC)C(CC(=O)Nc1ccc(NC(C)=O)cc1)CC2 (stereo not given)	24	18	30.8	23.2	24.1	25	33.3	22.7	–
COc1cc2c(cc1OC)C(CC(=O)Nc1ccccc1C)CC2 (stereo not given)	24.3	18	30	26.1	25.9	21.9	23.3	25	–
COc1cc2c(cc1OC)C(CC(=O)Nc1ccc(C)cc1)CC2 (stereo not given)	20.33	26	41.4	34.8	37	34.4	30	32.8	UI (Rattus norvegicus [16]): 0
COc1cc2c(cc1OC)C(CC(=O)Nc1ccc([N+](=O)[O-])cc1)CC2 (stereo not given)	15.33	36	55.8	37.7	37	37.5	43.3	37.5	inhibition in vivo at 100 mg/kg (Rattus norvegicus [17]): 10.8%; UI (Rattus norvegicus [16]): 0; inhibition in vivo at 100 mg/kg (Rattus norvegicus [18]): 17.7%; inhibition in vivo at 100 mg/kg (Rattus norvegicus [19]): 27.2%; Activity (Rattus norvegicus [20]): 4.01 g
COc1cc2c(cc1OC)C(CC(=O)Nc1ccc(Br)cc1)CC2 (stereo not given)	21.67	40	37.5	43.5	46.3	50	66.7	40.6	–
COc1cc2c(cc1OC)C(CC(=O)Nc1ccncc1)CC2 (stereo not given)	13.83	44	60.1	42	46.3	42.2	46.7	45.3	Activity (Rattus norvegicus [9]): -0.87 °C; inhibition in vivo at 100 mg/kg (Rattus norvegicus [17]): 19.7%; Activity (Rattus norvegicus [10]): 0.13 °C; Activity (Rattus norvegicus [11]): -2.23 °C; Activity (Rattus norvegicus [12]): -0.11 °C; inhibition in vivo at 100 mg/kg (Rattus norvegicus [18]): 11.1%; Activity (Rattus norvegicus [13]): 0.35 °C; inhibition in vivo at 100 mg/kg (Rattus norvegicus [19]): 17%; Activity (Rattus norvegicus [14]): 0.42 °C; Activity (Rattus norvegicus [20]): 4.25 g; Activity (Rattus norvegicus [15]): 0.74 °C
COc1cc2c(cc1OC)C(CC(=O)O)CC2 (stereo not given)	19.41	24	44	27.5	20.4	18.8	26.7	23.9	–
COc1ccccc1NC(=O)CC1CCc2cc(OC)c(OC)cc21 (stereo not given)	26.17	16	24.5	21.7	24.1	28.1	30	23.4	–
COc1cc2c(cc1OC)C(CC(=O)Nc1cccc(C)c1)CC2 (stereo not given)	15.83	29	54.3	37.7	38	37.5	41.7	40.6	Activity (Rattus norvegicus [9]): -0.51 °C; inhibition in vivo at 100 mg/kg (Rattus norvegicus [17]): 20.7%; Activity (Rattus norvegicus [10]): 0.22 °C; UI (Rattus norvegicus [21]): 0; Activity (Rattus norvegicus [11]): -1.34 °C; Activity (Rattus norvegicus [12]): -0.19 °C; inhibition in vivo at 100 mg/kg (Rattus norvegicus [18]): 19.2%; Activity (Rattus norvegicus [13]): 0.46 °C; inhibition in vivo at 100 mg/kg (Rattus norvegicus [19]): 16.5%; Activity (Rattus norvegicus [14]): 0.82 °C; Activity (Rattus norvegicus [20]): 4.56 g; Activity (Rattus norvegicus [15]): 0.71 °C
